Assay results as given in ChEMBL document CHEMBL1155133, “Synthesis, cytotoxicity, and antioxidative activity of minor prenylated chalcones from Humulus lupulus” (J Nat Prod, 2008).

Key:
[1] = Antioxidant activity assessed as trolox equivalents at 0.2 to 0.6 uM by ORAC-fluorescein assay; type: functional
[2] = system: HeLa; assay: Cytotoxicity against human HeLa cells by MTT assay after 72 hrs; type: functional, cell-based
Outline: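 HeLa (ATCC […]) cells grown in MEM with 10% FCS and 2 mM L-glutamine at 37 °C, 5% CO2. MTT colorimetric read-out at 560 nm. Eight concentrations tested in duplicate, with experiments repeated three times. IC50 reported as mean ± SD.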

[3] = Antioxidant activity assessed as trolox equivalents at 0.1 to 1 uM by ORAC-fluorescein assay; type: functional
Outline: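 Fluorescein probe at 300 nM final in 75 mM phosphate buffer, pH 7.4. Samples at five concentrations (0.1-1.0 µM) preincubated with probe at 37 °C for 15 min. AAPH (12 mM final) then added. Fluorescence (ex 485/em 536 nm) read every minute for 80 min at 37 °C. Quadruplicates, ≥4 independent assays. AUC converted to Trolox equivalents (mean ± SD) using a 1-8 µM Trolox curve run in each assay.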

[4] = Antioxidant activity assessed as trolox equivalents at 0.2 to 1 uM by ORAC-fluorescein assay; type: functional
[5] = Antioxidant activity assessed as trolox equivalents at 0.4 to 1.3 uM by ORAC-fluorescein assay; type: functional

| Structure (SMILES) | IC50 [2] | Activity [3] | further results |
| --- | --- | --- | --- |
| O=c1c(O)c(-c2ccc(O)c(O)c2)oc2cc(O)cc(O)c12 | – | – | Activity [1]: 10.5 |
| COc1cc(O)c(CCC(C)(C)O)c(O)c1C(=O)/C=C/c1ccc(O)cc1 [XANTHOHUMOL H] | 9.2 µM | 4.8 | – |
| COc1cc(OC)c(C(=O)/C=C/c2ccc(O)cc2)c(O)c1C | 12.2 µM | 2.1 | – |
| COc1cc(O)c(CC=C(C)C)c(O)c1C(=O)/C=C/c1ccc(O)cc1 | – | 2.3 | – |
| COc1c(CC=C(C)C)c(O)cc(O)c1C(=O)/C=C/c1ccc(O)cc1 | 10.4 µM | 5.2 | – |
| O=C(O)/C=C/c1ccc(O)c(O)c1 | – | – | Activity [4]: 6.6 |
| COc1c(CC=C(C)C)c(O)c(CC=C(C)C)c(O)c1C(=O)/C=C/c1ccc(O)cc1 | 9.7 µM | 1.9 | – |
| COc1cc2c(c(O)c1C(=O)/C=C/c1ccc(O)cc1)C=CC(C)(C)O2 [XANTHOHUMOL C] | 12.5 µM | 1.8 | – |
| CC(C)=CCC/C(C)=C/Cc1c(O)cc(O)c(C(=O)/C=C/c2ccc(O)cc2)c1O | 18.2 µM | 2.3 | – |
| COc1cc(O)c(C(=O)/C=C/c2ccc(O)cc2)c(OC)c1 [FLAVOKAWAIN C] | 19.2 µM | 4 | – |
| COc1cc(/C=C/C(=O)O)ccc1O | – | – | Activity [5]: 4.4 |
| COc1cc2c(c(O)c1C(=O)/C=C/c1ccc(O)cc1)CCC(C)(C)O2 | 15.4 µM | 1.7 | – |
| COc1cc(O)c(C/C=C(\C)CCC=C(C)C)c(O)c1C(=O)/C=C/c1ccc(O)cc1 | 8.2 µM | 3.4 | – |
